Experimental findings from ChEMBL document CHEMBL1124448, “Comparison of the biological effects of selected 5,8-dideazafolate analogues with their 2-desamino counterparts” (J Med Chem, 1989) are described below.

The subject of experiment [1] is L1210. Put plainly: Inhibition of the growth of methotrexate resistant L1210 leukemia/R 81 cells in culture. Conditions: Mus musculus. The class given is functional, cell-based. The procedure, abridged:
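MTT viability assay, 48 h. Log-phase cells were plated at […] onto serial drug dilutions in RPMI 1640 with 10% fetal bovine serum, in 8% CO2, humidified. MTT (5 mg/mL stock) was added for 3 h and the formazan dissolved in 0.04 N HCl/2-propanol. A570 was read within 1 h. Each plate carried no-drug control and no-cell blank rows. IC50 determined.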

Experiment [2] deals with L1210. Put plainly: Inhibition of the growth of methotrexate sensitive L1210 leukemia/S cells in culture. The class given is functional, cell-based. The settings on record: Mus musculus. The procedure, abridged:
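MTT viability assay, 48 h. MTT (5 mg/mL stock) was added for 3 h and the formazan dissolved in 0.04 N HCl/2-propanol. A570 was read within 1 h. Each plate carried no-drug control and no-cell blank rows. IC50 determined.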

In another experiment the target is Thymidylate synthase (Mus musculus, UniProt P07607). Put plainly: Inhibition of L1210 leukemia thymidylate synthase (TS) enzyme. The settings on record: read-out: I50.
Chain of Thymidylate synthase (P07607 whole entry): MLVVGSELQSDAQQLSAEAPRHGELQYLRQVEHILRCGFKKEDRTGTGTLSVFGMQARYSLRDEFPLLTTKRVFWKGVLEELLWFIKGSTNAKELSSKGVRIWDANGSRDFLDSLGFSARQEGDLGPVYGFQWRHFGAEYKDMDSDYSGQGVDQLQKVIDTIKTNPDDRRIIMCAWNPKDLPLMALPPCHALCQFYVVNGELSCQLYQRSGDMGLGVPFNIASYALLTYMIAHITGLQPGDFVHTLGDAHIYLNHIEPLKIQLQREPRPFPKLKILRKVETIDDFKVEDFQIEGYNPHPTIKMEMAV

In the case of `C#CCN(Cc1ccc2ncnc(O)c2c1)c1ccc(C(=O)NC(CCC(=O)O)C(=O)O)cc1` (stereo not given), the IC50 turned out to be 75 µM in the experiment on L1210 [1] and 0.27 µM in the experiment with L1210 [2].
Regarding `Nc1nc(=O)c2cc(NCc3ccc(C(=O)NC(CCC(=O)O)C(=O)O)cc3)ccc2[nH]1` (stereo not given), the IC50 in the experiment with L1210 [1] was above 200 µM; in the experiment with L1210 [2], 3.2 µM.
On the same counts, the results for `Nc1nc(O)c2cc(COc3ccc(C(=O)NC(CCC(=O)O)C(=O)O)cc3)ccc2n1` (stereo not given) are 39 µM and 1.2 µM.
As to `CN(Cc1cnc2nc(N)nc(N)c2n1)c1ccc(C(=O)N[C@@H](CCC(=O)O)C(=O)O)cc1` [METHOTREXATE], the IC50 in the experiment on L1210 [1] was determined as 186 µM; in the experiment on L1210 [2] it was 0.0044 µM.
Molecule `C#CCN(Cc1ccc2[nH]c(N)nc(=O)c2c1)c1ccc(C(=O)NC(CCC(=O)O)C(=O)O)cc1` (stereo not given) registered an IC50 with L1210 [1] of 116 µM.
Regarding `O=C(O)CCC(NC(=O)c1ccc(CNc2ccc3ncnc(O)c3c2)cc1)C(=O)O` (stereo not given), the values for the IC50 in the experiment on L1210 [1], in the experiment with L1210 [2] and on Thymidylate synthase were above 200 µM, 0.53 µM and 25 µM, respectively.
`O=C(O)CCC(NC(=O)c1ccc(OCc2ccc3ncnc(O)c3c2)cc1)C(=O)O` (stereo not given): the values for the IC50 with L1210 [1], in the experiment on L1210 [2] and on Thymidylate synthase were above 200 µM, 0.28 µM and 49 µM, respectively.
On the same counts, the results for `O=C(O)CCC(NC(=O)c1ccc(SCc2ccc3ncnc(O)c3c2)cc1)C(=O)O` (stereo not given) are above 200 µM, 1.3 µM and 13.8 µM.
`Nc1nc(=O)c2cc(CSc3ccc(C(=O)NC(CCC(=O)O)C(=O)O)cc3)ccc2[nH]1` (stereo not given): the results for the IC50 in the experiment on L1210 [1] and in the experiment with L1210 [2] were above 200 µM and 7.6 µM, respectively.
